Assay results from ChEMBL document CHEMBL1123801, “Synthesis and antifungal activity of new 1-vinylimidazoles” (1987).
≈ marks a conversion by molar mass, not a printed value.

Key:
Assay type in all cases: functional
Candida albicans [1] = experiment: Minimum inhibitory concentration (MIC) against Candida albicans
How it was run: (§1)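 Broth microdilution in Sabouraud's glucose broth. Final inocula 1×10^5 cells/mL for the yeast (C. albicans) and 1×10^5 conidia/mL for the mold (A. fumigatus) and the dermatophyte (T. asteroides). MIC read as the fungistatic end point. Lowest value of duplicated experiments.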

Trichophyton benhamiae = experiment: Minimum inhibitory concentration against Trichophyton asteroides; how it was run: as §1
Aspergillus fumigatus = experiment: Minimum inhibitory concentration (MIC) against Aspergillus fumigatus; how it was run: as §1
Candida albicans [2] = experiment: Inhibition of pseudomycelium formation of Candida albicans.; conditions: read-out: MEC
How it was run: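 C. albicans KE-2 (clinical isolate), final inoculum 1×10^6 yeast cells/mL in EMEM with 20% calf serum. Compounds serially diluted by the microtiter dilution system used for MICs. After incubation, wells Giemsa-stained (5% in phosphate buffer) and examined microscopically. MEC (μg/mL) = lowest concentration preventing typical pseudomycelium formation. Lowest value of duplicated experiments.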

| Compound | MIC (Candida albicans [1]) [µg/mL] | MIC (Trichophyton benhamiae) [µg/mL] | MIC (Aspergillus fumigatus) [µg/mL] | minimal effective concentration (Candida albicans [2]) [µg/mL] |
| --- | --- | --- | --- | --- |
| C=C(c1ccccc1OCCOc1ccc(Cl)cc1)n1ccnc1 | 50 (≈ 147 µM) | 0.1 (≈ 0.293 µM) | 1.6 (≈ 4.69 µM) | – |
| C=C(c1ccc(Cl)cc1OCc1ccc(Cl)cc1)n1ccnc1 | > 100 | > 100 | > 100 | – |
| C=C(c1cc(Cl)ccc1OC)n1ccnc1 | > 100 | 0.4 (≈ 1.7 µM) | 3.1 (≈ 13.2 µM) | – |
| C=C(c1cc(Cl)ccc1OCCc1ccccc1)n1ccnc1 | 50 (≈ 154 µM) | 0.1 (≈ 0.308 µM) | 6.3 (≈ 19.4 µM) | – |
| C=C(c1cc(Cl)cc(Cl)c1OCc1ccsc1Cl)n1ccnc1 | > 100 | 3.1 (≈ 8.04 µM) | 50 (≈ 130 µM) | – |
| CC(C)=C(c1ccccc1OCCc1ccccc1)n1ccnc1 | 50 (≈ 157 µM) | 0.1 (≈ 0.314 µM) | 0.8 (≈ 2.51 µM) | – |
| C=C(c1cc(Cl)cc(Cl)c1OCc1ccc(Cl)cc1)n1ccnc1 | > 100 | 6.2 (≈ 16.3 µM) | > 100 | – |
| C=C(c1cc(Cl)ccc1OC(CCC)c1ccccc1)n1ccnc1 (configuration not stated) | > 100 | 0.8 (≈ 2.27 µM) | > 100 | – |
| C=C(c1ccccc1OC)n1ccnc1 | > 100 | 1.6 (≈ 7.99 µM) | 12.5 (≈ 62.4 µM) | – |
| CC(C)=C(c1cc(Cl)ccc1OCc1ccc(C)cc1)n1ccnc1 | 25 (≈ 70.8 µM) | 1.6 (≈ 4.53 µM) | 12.5 (≈ 35.4 µM) | – |
| CC(C)=C(c1ccccc1OCCCc1ccccc1)n1ccnc1 | 25 (≈ 75.2 µM) | 0.2 (≈ 0.602 µM) | 1.6 (≈ 4.81 µM) | – |
| C=C(c1cc(Cl)ccc1OCc1ccc(C)cc1)n1ccnc1 | 25 (≈ 77 µM) | 0.8 (≈ 2.46 µM) | 1.6 (≈ 4.93 µM) | – |
| CC(C)COc1ccc(Cl)cc1/C(=C\CN(C)C)n1cncn1 | > 100 | 12.5 (≈ 37.3 µM) | > 100 | 0.31 |
| CCCOc1ccccc1/C(=C\CN(C)C)n1ccnc1 | > 100 | 12.5 (≈ 43.8 µM) | > 100 | 0.31 |
| CC(C)COc1ccccc1/C(=C\CN1CCOCC1)n1ccnc1 | > 100 | 6.3 (≈ 18.5 µM) | > 100 | 2.5 |
| C=C(c1cc(Cl)ccc1OC(CC)c1ccccc1)n1ccnc1 (configuration not stated) | > 100 | 0.1 (≈ 0.295 µM) | 12.5 (≈ 36.9 µM) | – |
| C=C(c1ccccc1OCC)n1ccnc1 | > 100 | 0.4 (≈ 1.87 µM) | 3.1 (≈ 14.5 µM) | – |

More lines, main results first:

| MIC (Candida albicans [1]) [µg/mL] | MIC (Trichophyton benhamiae) [µg/mL] | MIC (Aspergillus fumigatus) [µg/mL] | Compound | minimal effective concentration (Candida albicans [2]) [µg/mL] |
| --- | --- | --- | --- | --- |
| 25 (≈ 69.6 µM) | 0.1 (≈ 0.278 µM) | 0.4 (≈ 1.11 µM) | C=C(c1ccccc1OCCc1ccc(Cl)cc1Cl)n1ccnc1 | – |
| 25 (≈ 67.4 µM) | 0.1 (≈ 0.27 µM) | 3.1 (≈ 8.36 µM) | C=C(c1ccccc1OCCCSc1ccc(Cl)cc1)n1ccnc1 | – |
| 25 (≈ 103 µM) | 50 (≈ 206 µM) | 1.6 (≈ 6.6 µM) | C=C(c1ccccc1OCCCC)n1ccnc1 | – |
| 12.5 (≈ 39.3 µM) | 0.4 (≈ 1.26 µM) | 12.5 (≈ 39.3 µM) | C=C(c1ccccc1OC(CCC)c1ccccc1)n1ccnc1 (configuration not stated) | – |
| 25 (≈ 72.4 µM) | 0.1 (≈ 0.29 µM) | 3.1 (≈ 8.98 µM) | C=C(c1ccccc1OCc1ccc(Cl)c(Cl)c1)n1ccnc1 | – |
| 3.1 (≈ 8.63 µM) | 0.8 (≈ 2.23 µM) | 0.8 (≈ 2.23 µM) | CC=C(c1cc(Cl)ccc1OCc1ccc(Cl)cc1)n1ccnc1 | – |
| 25 (≈ 78.5 µM) | 3.1 (≈ 9.74 µM) | 3.1 (≈ 9.74 µM) | C=C(c1ccccc1OCc1ccc(C(C)C)cc1)n1ccnc1 | – |
| 25 (≈ 81.6 µM) | 0.1 (≈ 0.326 µM) | 6.2 (≈ 20.2 µM) | C=C(c1ccccc1OCc1ccc(OC)cc1)n1ccnc1 | – |
| 12.5 (≈ 35.2 µM) | 0.1 (≈ 0.282 µM) | 12.5 (≈ 35.2 µM) | C=C(c1ccccc1OCCCOc1ccc(Cl)cc1)n1ccnc1 | – |
| 6.2 (≈ 18.3 µM) | 1.6 (≈ 4.72 µM) | 1.6 (≈ 4.72 µM) | CCC=C(c1cc(Cl)ccc1OCc1ccccc1)n1ccnc1 | – |
| 12.5 (≈ 33.5 µM) | 3.1 (≈ 8.3 µM) | 1.6 (≈ 4.29 µM) | CC(C)=C(c1ccccc1OCc1ccc(Cl)cc1Cl)n1ccnc1 | – |
| 6.2 (≈ 16.6 µM) | 0.2 (≈ 0.536 µM) | 6.2 (≈ 16.6 µM) | CC(C)=C(c1cc(Cl)ccc1OCc1ccc(Cl)cc1)n1ccnc1 | – |
| 12.5 (≈ 41.1 µM) | 0.1 (≈ 0.329 µM) | 25 (≈ 82.1 µM) | C=C(c1ccccc1OCc1ccc(CC)cc1)n1ccnc1 | – |
| 12.5 (≈ 45.2 µM) | 0.2 (≈ 0.724 µM) | 3.1 (≈ 11.2 µM) | C=C(c1ccccc1OCc1ccccc1)n1ccnc1 | – |
| 12.5 (≈ 32.6 µM) | 1.6 (≈ 4.18 µM) | 6.2 (≈ 16.2 µM) | CC(C)=C(c1ccccc1OCCCOc1ccc(Cl)cc1)n1ccnc1 | – |
| 12.5 (≈ 34.8 µM) | 0.1 (≈ 0.278 µM) | 12.5 (≈ 34.8 µM) | C=C(c1cc(Cl)ccc1OC(C)c1ccc(Cl)cc1)n1ccnc1 (configuration not stated) | – |
| 3.1 (≈ 9.15 µM) | 0.1 (≈ 0.295 µM) | 1.6 (≈ 4.72 µM) | C/C=C(\c1ccccc1OC(C)c1cccc(Cl)c1)n1ccnc1 (configuration not stated) | – |
| 12.5 (≈ 36.9 µM) | 3.1 (≈ 9.15 µM) | 3.1 (≈ 9.15 µM) | CC(C)=C(c1ccccc1OCc1cccc(Cl)c1)n1ccnc1 | – |
| 12.5 (≈ 36.9 µM) | 0.2 (≈ 0.59 µM) | 0.8 (≈ 2.36 µM) | C=C(c1ccccc1OCCCc1ccc(Cl)cc1)n1ccnc1 | – |
| 12.5 (≈ 41.1 µM) | 0.1 (≈ 0.329 µM) | 3.1 (≈ 10.2 µM) | C=C(c1ccccc1OCCCc1ccccc1)n1ccnc1 | – |
| 6.2 (≈ 19.1 µM) | 3.1 (≈ 9.54 µM) | 1.6 (≈ 4.93 µM) | CC=C(c1ccccc1OCc1cccc(Cl)c1)n1ccnc1 | – |
